Assay results of several laboratories.
Protocols differ between the studies behind these lines.
Target: Cytoplasmic tyrosine-protein kinase BMX (BMX, Homo sapiens, UniProt P51813)
Effect on: enzyme activity
Action: inhibitor
Residues used in one study (P51813 1-675): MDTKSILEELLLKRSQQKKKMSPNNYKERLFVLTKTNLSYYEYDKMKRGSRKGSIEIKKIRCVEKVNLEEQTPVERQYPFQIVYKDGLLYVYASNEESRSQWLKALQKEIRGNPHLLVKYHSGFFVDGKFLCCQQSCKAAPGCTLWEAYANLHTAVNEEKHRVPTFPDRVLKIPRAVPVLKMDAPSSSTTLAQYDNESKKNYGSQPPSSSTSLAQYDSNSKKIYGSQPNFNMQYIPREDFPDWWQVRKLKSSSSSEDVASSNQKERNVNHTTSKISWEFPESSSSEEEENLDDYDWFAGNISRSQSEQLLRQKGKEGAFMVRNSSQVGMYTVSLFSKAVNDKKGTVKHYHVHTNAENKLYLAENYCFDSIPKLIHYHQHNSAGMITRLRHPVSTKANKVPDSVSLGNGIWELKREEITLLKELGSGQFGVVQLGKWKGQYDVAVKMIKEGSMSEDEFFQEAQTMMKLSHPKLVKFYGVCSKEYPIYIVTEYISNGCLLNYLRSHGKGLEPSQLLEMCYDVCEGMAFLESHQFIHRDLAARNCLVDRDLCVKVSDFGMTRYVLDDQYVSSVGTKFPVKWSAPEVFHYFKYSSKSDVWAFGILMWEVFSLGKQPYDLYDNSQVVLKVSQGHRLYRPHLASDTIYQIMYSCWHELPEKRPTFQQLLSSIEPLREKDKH

Cc1ccc(C(=O)Nc2ccc(CN3CCN(C)CC3)c(C(F)(F)F)c2)cc1C#Cc1cnc2cccnn12  remaining activity (23.5 nM): 47%
O=C(Nc1cnn(-c2csc(C(=O)NC3COC3)c2)c1)Nc1c(F)cccc1Cl  remaining activity (5 µM): 96.8%
CC(C)(O)[C@H]1CC[C@H](Nc2ccc3ncc(-c4cccc(C(F)(F)F)c4)n3n2)CC1  remaining activity (1 µM): 71.5%
Cc1sc(C(=O)NC2COC2)cc1-n1cc(NC(=O)Nc2c(F)cccc2Cl)cn1  remaining activity (10 µM): 92.9%
CCN(CC)c1ccc(C2=NNC(=O)CC2C)cc1[N+](=O)[O-] (stereo not drawn)  remaining activity (10 µM): 96%
CCN(CC)CCNC(=O)c1c(C)[nH]c(/C=C2\C(=O)Nc3ccc(Cl)cc32)c1C  remaining activity (0.5 µM): 99.3%
CC(C)(C)c1nc2c(s1)c1nc(N)ncc1c1ccc(NS(=O)(=O)c3c(F)cccc3F)c(F)c12  remaining activity (radiometric; 1 µM): 87%
CCCOc1ccc(OC)c(F)c1C(=O)c1ccc(C(=O)N[C@@H]2CNC[C@H]2NC(=O)c2ccc3[nH]ncc3c2)cc1  remaining activity (10 µM): 87%
COc1ccc(C(=O)Nc2sc3c(c2C(N)=O)CCCC3)cc1OC  remaining activity (0.5 µM): 89.8%
Nc1ncnc2occ(-c3ccc(NC(=O)Nc4cc(C(F)(F)F)ccc4F)cc3)c12  remaining activity (20 µM): 0.5%
COc1cc(Cl)c(C(=O)N[C@@H](CN[C@H]2CC[C@@H](N)CC2)Cc2ccc(C#N)cc2)cc1-c1ccc(CN[C@H](C)c2ccc(C)cc2)o1  remaining activity (1 µM): 72%
COc1cc2ncc(-c3ccccc3)nc2cc1OC  remaining activity (0.5 µM): 92.2%
Cc1cnc(NC2CCOCC2)nc1-n1cnc(C(=O)NC(CN)c2cc(F)cc(Cl)c2)c1 (stereo not drawn)  remaining activity (radiometric; 1 µM): 117%
O=C(O)c1ccc2c3c1cccc3c(=O)n1c3ccccc3nc21  remaining activity (0.5 µM): 96.4%
CC(C)(C)c1nc(-c2cccc(NS(=O)(=O)c3c(F)cccc3F)c2F)c(-c2ccnc(N)n2)s1  remaining activity (radiometric; 1 µM): 75%
